Reference: ChEMBL document CHEMBL2203075, “Terpecurcumins A-I from the rhizomes of Curcuma longa: absolute configuration and cytotoxic activity” (J Nat Prod, 2012)

Columns and labels:
Type in all cases: functional, cell-based
HepG2 = assay: Cytotoxicity against human HepG2 cells after 72 hrs by crystal violet staining based microplate reader analysis; settings: HepG2, 72 h
Summary of the method: (§1)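 ATCC HepG2 and MDA-MB-231 cells grown in DMEM with 10% FBS and no antibiotics. Medium was changed at 50–60% confluence (24–48 h post-plating), then cells were exposed for 72 h. Fixation used 1% glutaraldehyde in PBS for 15 min, followed by 0.02% aqueous crystal violet for 30 min. After a PBS wash and 70% EtOH solubilization, absorbance was read at 570 nm (ref 405 nm). IC50 derived; Taxol was the positive control.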

MDA-MB-231 = assay: Cytotoxicity against human MDA-MB-231 cells after 72 hrs by crystal violet staining based microplate reader analysis; settings: MDA-MB-231, 72 h; summary of the method: as §1
A549 = assay: Cytotoxicity against human A549 cells after 72 hrs by crystal violet staining based microplate reader analysis; settings: A549, 72 h
Summary of the method: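 At 50–60% confluence (24–48 h after plating), medium was refreshed before a 72 h treatment. Cells were fixed in 1% glutaraldehyde/PBS for 15 min and stained with 0.02% crystal violet for 30 min. After a PBS wash, dye was solubilized in 70% EtOH and read at A570 (ref 405 nm). IC50 reported; Taxol was the positive control.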

Structure (SMILES)	IC50 (HepG2) [µM]	IC50 (MDA-MB-231) [µM]	IC50 (A549) [µM]
COc1cc(/C=C/C(=O)/C=C(O)/C=C/c2ccc(O[C@H]3C[C@H]([C@@H](C)CC(=O)C=C(C)C)C=C[C@@]3(C)O)c(OC)c2)ccc1O [TERPECURCUMIN D]	18.3	15.9	14.3
COc1cc(/C=C/C(=O)/C=C(O)/C=C/c2cc(OC)c(O)c([C@H]3C=C(C)CC[C@@H]3[C@@H](C)CC(=O)C=C(C)C)c2)ccc1O [TERPECURCUMIN I]	50.3	69.5	41.1
COc1cc(/C=C/C(=O)/C=C(O)/C=C/c2ccc(O[C@H]3C[C@H]([C@@H](C)CCC=C(C)C)C=C[C@@]3(C)O)c(OC)c2)ccc1O [TERPECURCUMIN C]	29.5	24.6	35
COc1cc(/C=C/C(=O)/C=C(O)/C=C/c2ccc(O[C@H]3C=C(C)[C@@H](O)C[C@@H]3[C@@H](C)CC(=O)C=C(C)C)c(OC)c2)ccc1O [BISABOLOCURCUMIN ETHER]	15.4	10.6	16.1
COc1cc(/C=C/C(=O)/C=C(O)/C=C/c2ccc(O[C@H]3C[C@H]([C@@H](C)CCC=C(C)C)[C@@H](O)C=C3C)c(OC)c2)ccc1O [TERPECURCUMIN B]	64.1	74.9	61.9
COc1cc(/C=C/C(=O)/C=C(O)/C=C/c2ccc(O[C@]3(C)C=C[C@@H]([C@@H](C)CC(=O)C=C(C)C)C[C@@H]3O)cc2)ccc1O [TERPECURCUMIN G]	17.1	15.9	14.5
CC(=O)O[C@H]1C(=O)[C@@]2(C)[C@H]([C@H](OC(=O)c3ccccc3)[C@]3(O)C[C@H](OC(=O)[C@H](O)[C@@H](NC(=O)c4ccccc4)c4ccccc4)C(C)=C1C3(C)C)[C@]1(OC(C)=O)CO[C@@H]1C[C@@H]2O [PACLITAXEL]	0.054	0.052	0.056
COc1cc(/C=C/C(=O)CC(=O)/C=C/c2ccc(O)c(OC)c2)ccc1O [CURCUMIN]	31.3	37.8	49.2
COc1cc(/C=C/C(O)=C/C(=O)/C=C/c2ccc(O)cc2)ccc1O [DEMETHOXYCURCUMIN]	58.1	44.3	38.1
CC(C)=CC(=O)C[C@H](C)[C@H]1C[C@H](O)C(C)=C[C@@H]1Oc1ccc(/C=C/C(O)=C/C(=O)/C=C/c2ccc(O)cc2)cc1 [DIDEMETHOXYBISABOLOCURCUMIN ETHER]	22.7	30.8	27.4
COc1cc(/C=C/C(=O)/C=C(O)/C=C/c2cc(OC)c(O)c([C@H]3C=C(C)[C@@H](O)C[C@@H]3[C@@H](C)CCC=C(C)C)c2)ccc1O [TERPECURCUMIN H]	54.6	43.7	84.3
COc1cc(/C=C/C(O)=C/C(=O)/C=C/c2ccc(O)cc2)ccc1O[C@H]1C=C(C)[C@@H](O)C[C@@H]1[C@@H](C)CC(=O)C=C(C)C [DEMETHOXYBISABOLOCURCUMIN ETHER]	13	10.3	16.6
COc1cc(/C=C/C(=O)/C=C(O)/C=C/c2ccc(O[C@]3(C)C=C[C@@H]([C@@H](C)CCC=C(C)C)C[C@@H]3O)c(OC)c2)ccc1O [TERPECURCUMIN E]	35.9	84.1	41.4
COc1cc(/C=C/C(=O)/C=C(O)/C=C/c2ccc(O[C@H]3C=C(C)[C@@H](O)C[C@@H]3[C@@H](C)CCC=C(C)C)c(OC)c2)ccc1O [TERPECURCUMIN A]	25	27.3	30.6
O=C(/C=C/c1ccc(O)cc1)CC(=O)/C=C/c1ccc(O)cc1 [BISDEMETHOXYCURCUMIN]	62.9	38.5	38.1
COc1cc(/C=C/C(=O)/C=C(O)/C=C/c2ccc(O[C@]3(C)C=C[C@@H]([C@@H](C)CC(=O)C=C(C)C)C[C@@H]3O)c(OC)c2)ccc1O [TERPECURCUMIN F]	15.7	19.4	15.2
